Experimental data published in ChEMBL document CHEMBL1157491, “Pyrazolopyridines as a novel structural class of potent and selective PDE4 inhibitors” (Bioorg Med Chem Lett, 2008).

Legend:
[1] = biological target: 3',5'-cyclic-AMP phosphodiesterase 4B (Homo sapiens, UniProt Q07343); assay: Inhibition of human PDE4B in Sf9 cells; type: cell-based
Procedure, shortened: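 Catalytic activity of human recombinant PDE4B enzyme was measured by scintillation proximity assay (SPA).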

[2] = Inhibition of PDE3
Procedure, shortened: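 Inhibition of PDE3 isolated from bovine aorta, measured as loss of catalytic activity by scintillation proximity assay (SPA).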

[3] = Inhibition of PDE5
Procedure, shortened: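 Inhibition of human recombinant PDE5 catalytic activity, measured by scintillation proximity assay.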

PBMC = assay: Inhibition of TNF alpha production in human PBMC cells by ELISA; type: functional, cell-based
Procedure, shortened: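 PBMCs were isolated from heparinised human blood by centrifugation on histopaque (1000g, 30 min), washed, and resuspended at 5 × 10⁵ cells/ml in RPMI1640 with 10% foetal calf serum, 1% L-glutamine and 1% penicillin/streptomycin. Cells were preincubated with compound for 1 h at 37 °C, 5% CO₂, then stimulated with LPS (1 ng/ml final) for a further 20 h.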

[4] = Selectivity for human PDE4B over PDE3
[5] = Selectivity for human PDE4B over PDE5
[6] = Half life in po dosed rat; type: ADME, organism-based; conditions: in vivo
[7] = Oral bioavailability in rat; type: ADME, organism-based; conditions: in vivo

Chain of 3',5'-cyclic-AMP phosphodiesterase 4B (Q07343 whole entry): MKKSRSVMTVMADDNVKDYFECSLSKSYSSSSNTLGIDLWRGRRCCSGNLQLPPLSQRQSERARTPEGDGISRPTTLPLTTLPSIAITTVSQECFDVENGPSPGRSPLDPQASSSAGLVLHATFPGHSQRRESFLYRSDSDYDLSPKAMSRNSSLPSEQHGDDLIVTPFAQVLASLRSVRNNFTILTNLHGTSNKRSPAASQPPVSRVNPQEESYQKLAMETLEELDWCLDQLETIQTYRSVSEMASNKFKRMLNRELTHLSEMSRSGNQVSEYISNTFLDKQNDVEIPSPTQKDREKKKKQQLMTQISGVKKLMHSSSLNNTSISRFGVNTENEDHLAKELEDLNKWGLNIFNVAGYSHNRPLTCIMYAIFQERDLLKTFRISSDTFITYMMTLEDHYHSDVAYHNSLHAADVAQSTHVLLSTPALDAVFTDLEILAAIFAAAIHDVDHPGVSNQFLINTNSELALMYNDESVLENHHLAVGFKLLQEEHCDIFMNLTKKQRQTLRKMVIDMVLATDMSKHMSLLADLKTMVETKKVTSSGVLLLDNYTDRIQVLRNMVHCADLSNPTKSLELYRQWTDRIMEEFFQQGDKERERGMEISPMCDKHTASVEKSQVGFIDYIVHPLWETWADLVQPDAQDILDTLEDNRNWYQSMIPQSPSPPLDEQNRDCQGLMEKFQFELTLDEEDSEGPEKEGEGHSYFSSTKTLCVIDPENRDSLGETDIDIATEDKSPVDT

CCOC(=O)c1cnc2c(cnn2-c2ccccc2)c1NC1CCOCC1 showed an IC50 [1] of 3160 nM.
Work on CCCCNc1c(C(=O)OCC)cnc2c1cnn2CC [CARTAZOLATE] yielded an IC50 [1] of 200 nM.
With CCn1ncc2c(NC3CCOCC3)c(C(N)=O)cnc21 the IC50 [1] was 25.1 nM, the pIC50 [2] was under 4.5 and the pIC50 [3] was 4.8. It also gave an IC50 (PBMC) of 79.4 nM, a Selectivity ratio [4] of over 100 and a Selectivity ratio [5] of over 100.
Work on CCn1ncc2c(NC3CCOCC3)c(C(=O)NCc3ccccc3)cnc21 yielded a pIC50 [2] of under 4.5, a pIC50 [3] of 5.7 and an IC50 (PBMC) of 20 nM. It also gave a Selectivity ratio [4] of over 100, a Selectivity ratio [5] of over 100 and a half-life [6] of 1.6 h. The bioavailability [7] was 35%.
CCOC(=O)c1cnc2c(cnn2CC)c1Nc1ccc(OC)cc1 gave an IC50 [1] of 1000 nM.
Work on CCOC(=O)c1cnc2c(cnn2CC)c1N1CCCC1 yielded an IC50 [1] of 631 nM.
Work on CCn1ncc2c(NC3CCOCC3)c(C(=O)Nc3ccc(F)cc3)cnc21 yielded a pIC50 [2] of under 4.5, a pIC50 [3] of under 4.7 and an IC50 (PBMC) of 39.8 nM. It also gave a Selectivity ratio [4] of over 100 and a Selectivity ratio [5] of over 100.
With CCOC(=O)c1cnc2c(cnn2CC)c1NC1CCOCC1 the IC50 [1] was 10 nM.
In the case of CCOC(=O)c1cnc2c(cnn2C)c1NC1CCOCC1, the IC50 [1] is reported as 251 nM.
Compound CCOC(=O)c1cnc2c(cnn2Cc2ccccc2)c1NC1CCOCC1 has an IC50 [1] of 3980 nM.
For CCOC(=O)c1cnc2c(cnn2C(C)C)c1NC1CCOCC1, the IC50 [1] was 200 nM.
CCOC(=O)c1cnc2c(cnn2CC)c1NCc1ccc(F)cc1 showed an IC50 [1] of 316 nM.
Work on CCOC(=O)c1cnc2c(cnn2CC)c1N(C)C1CCOCC1 yielded an IC50 [1] of 251 nM.
In the case of CCn1ncc2c(NC3CCOCC3)c(C(=O)N3CCCC3)cnc21, the IC50 [1] is reported as 158 nM, the Selectivity ratio [4] is reported as over 100 and the Selectivity ratio [5] is reported as over 100.
With CCn1ncc2c(NC3CCOCC3)c(C(=O)NC3CC3)cnc21 the IC50 [1] was 100 nM, the Selectivity ratio [4] was over 100 and the Selectivity ratio [5] was over 100.
In the case of CCn1ncc2c(NC3CCOCC3)c(C(=O)N(C)Cc3ccccc3)cnc21, the IC50 [1] is reported as 50.1 nM, the Selectivity ratio [4] is reported as over 100 and the Selectivity ratio [5] is reported as over 100.
CCC(CC)CNC(=O)c1cnc2c(cnn2CC)c1NC1CCOCC1 showed an IC50 [1] of 20 nM, a pIC50 [2] of under 4.5 and a pIC50 [3] of 4.8. The IC50 (PBMC) was 79.4 nM, the Selectivity ratio [4] was over 100 and the Selectivity ratio [5] was over 100.
With CCOC(=O)c1cnc2c(cnn2CC)c1NCC(C)C the IC50 [1] was 15.8 nM.
In the case of CCn1ncc2c(NC3CCOCC3)c(C(=O)NC3CCCC3)cnc21, the IC50 [1] is reported as 50.1 nM, the pIC50 [2] is reported as under 4.5 and the pIC50 [3] is reported as under 4.7. For the same compound, the IC50 (PBMC) was 158 nM, the Selectivity ratio [4] was over 100 and the Selectivity ratio [5] was over 100.
Work on CCOC(=O)c1cnc2c(cnn2CCO)c1NC1CCOCC1 yielded an IC50 [1] of 158 nM.
For CCOC(=O)c1cnc2c(cnn2CC)c1NC1CCCC1, the IC50 [1] was 63.1 nM.
CCOC(=O)c1cnc2[nH]ncc2c1NC1CCOCC1 showed an IC50 [1] of 2000 nM.
For CCOC(=O)c1cnc2c(cnn2CC)c1NS(=O)(=O)c1ccccc1, the IC50 [1] was over 31600 nM.
Compound CCCn1ncc2c(NC3CCOCC3)c(C(=O)OCC)cnc21 has an IC50 [1] of 100 nM.
For CCOC(=O)c1cnc2c(cnn2CC)c1Nc1ccccc1, the IC50 [1] was 158 nM.
CCn1ncc2c(NC3CCOCC3)c(C(=O)NCC3CCCCC3)cnc21 showed an IC50 [1] of 7.94 nM, a pIC50 [2] of under 4.5 and a pIC50 [3] of 5.5. It also gave an IC50 (PBMC) of 63.1 nM, a Selectivity ratio [4] of over 100 and a Selectivity ratio [5] of over 100.
Work on CCn1ncc2c(NC3CCOCC3)c(C(=O)NC3CCN(C(C)=O)CC3)cnc21 yielded an IC50 [1] of 126 nM, a Selectivity ratio [4] of over 100 and a Selectivity ratio [5] of over 100.
CCOC(=O)c1cnc2c(cnn2CC)c1NC(=O)c1ccccc1 showed an IC50 [1] of 2510 nM.
Work on CCOC(=O)CCn1ncc2c(NC3CCOCC3)c(C(=O)OCC)cnc21 yielded an IC50 [1] of 5010 nM.
